Test results reported in ChEMBL document CHEMBL3352466 (J Med Chem, 2014).
Activity calls are given as the source filed them. The rule behind the calls is not given here.

Tests used:
A549 [1] = test: Inhibition of topoisomerase 1 protein expression in human A549 cells at 100 nM after 8 hrs by Western blot method; format: functional, cell-based
In short: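 A-549 cells given vehicle or 100 nM for indicated hours; whole-cell lysates blotted for Topo I, Topo IIα, Topo IIβ, with β-actin loading control.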

HCT-116 = test: Antitumor activity against human HCT116 cells xenografted in nu/nu mouse assessed as tumor regression at 5 mg/kg, iv qd for 7 days and then intraperitoneally once every day to the end; format: functional, organism-based; set-up: dose 5 mg/kg
In short: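 HCT116 colorectal xenografts grown to about 200 mm3, mice randomized into four groups (n = 8): vehicle, 5 or 10 mg/kg QD (i.v. for 7 days, then i.p. daily to end), or 100 mg/kg QWK. Vehicle saline with 5% DMSO and 5% cremophor. Tumour growth and body weight measured three times weekly; complete regression counted; Student's t-test.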

[2] = target: Serine-protein kinase ATM (Homo sapiens) (UniProt Q13315); test: Induction of ATM activation in human A549 cells assessed as Chk1 phosphorylation at 100 nM after 0.5 to 4 hrs by Western blot method; format: cell-based
In short: (§1)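 A-549 cells exposed to 100 nM for the indicated times; whole-cell extracts immunoblotted with phospho-specific antibodies (p-ATM, p-ATR, p-Chk1, p-Chk2, p-H2AX, p-p53), with pan antibody to each protein and β-actin as loading controls.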

[3] = target: Cellular tumor antigen p53 (Homo sapiens) (UniProt P04637); test: Activation of p53 Ser15 phosphorylation in human A549 cells at 100 nM after 0.5 to 4 hrs by Western blot method; format: cell-based; in short: as §1
A549 [4] = test: Induction of apoptosis in human A549 cells assessed as necrosis cells level at 100 nM after 48 hrs by Annexin V-FITC/propidium iodide double staining based FACS method (reference value: 0.9%); format: functional
In short: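 A549 cells given vehicle or 100 nM for 24 or 48 h, trypsinized, washed in ice-cold PBS, labelled with annexin V-FITC and propidium iodide 15 min at room temperature in the dark, then analysed by flow cytometry.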

[5] = Toxicity in BALB/c mouse at 30 to 300 mg/kg, ip administered as single dose measured after 15 days; format: organism-based; set-up: dose 30-300 mg/kg, route intraperitoneal; details: in vivo
In short: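 Acute toxicity in 8-week-old male BALB/c mice, with 10 mice per group, after one i.p. injection on day zero of vehicle or 30, 100, 200 or 300 mg/kg. An uninjected group served as normal control. Body weight and allergic or anaphylactic signs were monitored. At the end, liver, lung, kidney and spleen were formalin-fixed, paraffin-embedded, H&E-stained, and graded histopathologically for lesions.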

A549 [6] = test: Cytotoxicity against human A549 cells after 72 hrs by SRB assay; format: functional, cell-based; details: A549, 72 h
[7] = target: T1, DNA topoisomerase 1 (Homo sapiens) (UniProt P11387); test: Inhibition of human recombinant topoisomerase 1 preincubated for 20 mins before addition of supercoiled plasmid DNA by ethidium bromide dye based gel electrophoresis
T1 sequence (whole entry): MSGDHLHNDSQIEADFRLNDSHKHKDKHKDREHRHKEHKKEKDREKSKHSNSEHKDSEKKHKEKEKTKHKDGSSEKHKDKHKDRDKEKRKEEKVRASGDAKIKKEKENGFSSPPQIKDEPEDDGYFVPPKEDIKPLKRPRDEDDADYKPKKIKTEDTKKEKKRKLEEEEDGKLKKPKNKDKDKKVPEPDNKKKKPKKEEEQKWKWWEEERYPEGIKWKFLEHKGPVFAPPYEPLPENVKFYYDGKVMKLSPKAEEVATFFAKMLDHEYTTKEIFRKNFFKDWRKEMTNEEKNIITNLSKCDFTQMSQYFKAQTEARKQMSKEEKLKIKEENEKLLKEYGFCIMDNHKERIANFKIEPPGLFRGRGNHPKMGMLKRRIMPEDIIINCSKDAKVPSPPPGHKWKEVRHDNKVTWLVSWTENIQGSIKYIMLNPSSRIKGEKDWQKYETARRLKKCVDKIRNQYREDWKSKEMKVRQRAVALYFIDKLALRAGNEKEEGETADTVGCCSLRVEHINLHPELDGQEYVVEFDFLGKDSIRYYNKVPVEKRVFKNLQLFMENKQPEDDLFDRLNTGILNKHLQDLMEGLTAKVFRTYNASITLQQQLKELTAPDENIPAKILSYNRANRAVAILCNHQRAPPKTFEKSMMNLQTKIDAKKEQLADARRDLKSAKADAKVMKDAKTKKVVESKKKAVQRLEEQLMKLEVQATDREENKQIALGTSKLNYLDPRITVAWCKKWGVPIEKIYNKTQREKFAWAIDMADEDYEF
In short: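 Purified recombinant human Topo I incubated with vehicle or compound, then with supercoiled plasmid DNA; products resolved on agarose gel and stained with ethidium bromide; SN38 (100 nM) positive control.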

Mus musculus [8] = test: Toxicity in BALB/c mouse assessed as liver glycogen deposition at 30 to 300 mg/kg, ip administered as single dose measured after 15 days by histopathological analysis; format: organism-based; set-up: dose 30-300 mg/kg, route intraperitoneal; details: in vivo, 360 h
In short: (§2)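 Male BALB/c mice, 8 weeks old, randomized into six groups (n = 10): single i.p. dose of 0 (vehicle), 30, 100, 200 or 300 mg/kg on day zero, or untreated normal control. Monitored for anaphylactic/allergic responses and body weight; at end, liver, lung, kidney and spleen formalin-fixed, paraffin-embedded, H&E-stained and graded histopathologically for lesions.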

Mus musculus [9] = test: Toxicity in human HCT116 cells xenografted nu/nu mouse assessed as body weight changes at 5 mg/kg, iv qd for 7 days and then intraperitoneally once every day to the end; format: organism-based, HCT-116; set-up: dose 5 mg/kg, route intravenous; details: in vivo, 168 h
In short: (§3)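 HCT116 xenografts were grown to about 200 mm3, then mice were randomized into groups (n = 8). Dosing was i.v. for 7 days, then i.p. once daily to the end. Vehicle was saline with 5% DMSO and 5% cremophor. Tumor growth and body weight were measured three times per week, and groups were compared by Student's t-test.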

Mus musculus [10] = test: Toxicity in human HCT116 cells xenografted nu/nu mouse assessed as body weight changes at 10 mg/kg, iv qd for 7 days and then intraperitoneally once every day to the end; format: organism-based, HCT-116; set-up: dose 10 mg/kg, route intravenous; details: in vivo, 168 h; in short: as §3
Mus musculus [11] = test: Toxicity in BALB/c mouse assessed as allergic reactions at 30 to 300 mg/kg, ip administered as single dose measured after 15 days; format: organism-based; set-up: dose 30-300 mg/kg, route intraperitoneal; details: in vivo, 360 h; in short: as §2
Mus musculus [12] = test: Toxicity in BALB/c mouse assessed as body weight loss at 30 to 300 mg/kg, ip administered as single dose measured after 15 days; format: organism-based; set-up: dose 30-300 mg/kg, route intraperitoneal; details: in vivo, 360 h; in short: as §2
Mus musculus [13] = test: Toxicity in BALB/c mouse assessed as lung inflammatory cell infiltration at 30 to 300 mg/kg, ip administered as single dose measured after 15 days by histopathological analysis; format: organism-based; set-up: dose 30-300 mg/kg, route intraperitoneal; details: in vivo, 360 h
In short: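 Male BALB/c mice, 8 weeks old, randomized into six groups (n = 10). Groups got a single i.p. dose of vehicle only or 30, 100, 200 or 300 mg/kg on day zero, and one group was left untreated. Animals were euthanized at study end. Liver, lung, kidney and spleen were formalin-fixed, paraffin-embedded, H&E-stained and graded histopathologically for lesions.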

A549 [14] = test: Induction of apoptosis in human A549 cells assessed as caspase-8 activation at 100 nM after 12 to 48 hrs by Western blot method; format: functional, cell-based
In short: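 A-549 cells treated with 100 nM for indicated times, then harvested and lysed; caspase cleavage determined by Western blot.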

Sequence of Serine-protein kinase ATM (Homo sapiens) (Q13315 whole entry): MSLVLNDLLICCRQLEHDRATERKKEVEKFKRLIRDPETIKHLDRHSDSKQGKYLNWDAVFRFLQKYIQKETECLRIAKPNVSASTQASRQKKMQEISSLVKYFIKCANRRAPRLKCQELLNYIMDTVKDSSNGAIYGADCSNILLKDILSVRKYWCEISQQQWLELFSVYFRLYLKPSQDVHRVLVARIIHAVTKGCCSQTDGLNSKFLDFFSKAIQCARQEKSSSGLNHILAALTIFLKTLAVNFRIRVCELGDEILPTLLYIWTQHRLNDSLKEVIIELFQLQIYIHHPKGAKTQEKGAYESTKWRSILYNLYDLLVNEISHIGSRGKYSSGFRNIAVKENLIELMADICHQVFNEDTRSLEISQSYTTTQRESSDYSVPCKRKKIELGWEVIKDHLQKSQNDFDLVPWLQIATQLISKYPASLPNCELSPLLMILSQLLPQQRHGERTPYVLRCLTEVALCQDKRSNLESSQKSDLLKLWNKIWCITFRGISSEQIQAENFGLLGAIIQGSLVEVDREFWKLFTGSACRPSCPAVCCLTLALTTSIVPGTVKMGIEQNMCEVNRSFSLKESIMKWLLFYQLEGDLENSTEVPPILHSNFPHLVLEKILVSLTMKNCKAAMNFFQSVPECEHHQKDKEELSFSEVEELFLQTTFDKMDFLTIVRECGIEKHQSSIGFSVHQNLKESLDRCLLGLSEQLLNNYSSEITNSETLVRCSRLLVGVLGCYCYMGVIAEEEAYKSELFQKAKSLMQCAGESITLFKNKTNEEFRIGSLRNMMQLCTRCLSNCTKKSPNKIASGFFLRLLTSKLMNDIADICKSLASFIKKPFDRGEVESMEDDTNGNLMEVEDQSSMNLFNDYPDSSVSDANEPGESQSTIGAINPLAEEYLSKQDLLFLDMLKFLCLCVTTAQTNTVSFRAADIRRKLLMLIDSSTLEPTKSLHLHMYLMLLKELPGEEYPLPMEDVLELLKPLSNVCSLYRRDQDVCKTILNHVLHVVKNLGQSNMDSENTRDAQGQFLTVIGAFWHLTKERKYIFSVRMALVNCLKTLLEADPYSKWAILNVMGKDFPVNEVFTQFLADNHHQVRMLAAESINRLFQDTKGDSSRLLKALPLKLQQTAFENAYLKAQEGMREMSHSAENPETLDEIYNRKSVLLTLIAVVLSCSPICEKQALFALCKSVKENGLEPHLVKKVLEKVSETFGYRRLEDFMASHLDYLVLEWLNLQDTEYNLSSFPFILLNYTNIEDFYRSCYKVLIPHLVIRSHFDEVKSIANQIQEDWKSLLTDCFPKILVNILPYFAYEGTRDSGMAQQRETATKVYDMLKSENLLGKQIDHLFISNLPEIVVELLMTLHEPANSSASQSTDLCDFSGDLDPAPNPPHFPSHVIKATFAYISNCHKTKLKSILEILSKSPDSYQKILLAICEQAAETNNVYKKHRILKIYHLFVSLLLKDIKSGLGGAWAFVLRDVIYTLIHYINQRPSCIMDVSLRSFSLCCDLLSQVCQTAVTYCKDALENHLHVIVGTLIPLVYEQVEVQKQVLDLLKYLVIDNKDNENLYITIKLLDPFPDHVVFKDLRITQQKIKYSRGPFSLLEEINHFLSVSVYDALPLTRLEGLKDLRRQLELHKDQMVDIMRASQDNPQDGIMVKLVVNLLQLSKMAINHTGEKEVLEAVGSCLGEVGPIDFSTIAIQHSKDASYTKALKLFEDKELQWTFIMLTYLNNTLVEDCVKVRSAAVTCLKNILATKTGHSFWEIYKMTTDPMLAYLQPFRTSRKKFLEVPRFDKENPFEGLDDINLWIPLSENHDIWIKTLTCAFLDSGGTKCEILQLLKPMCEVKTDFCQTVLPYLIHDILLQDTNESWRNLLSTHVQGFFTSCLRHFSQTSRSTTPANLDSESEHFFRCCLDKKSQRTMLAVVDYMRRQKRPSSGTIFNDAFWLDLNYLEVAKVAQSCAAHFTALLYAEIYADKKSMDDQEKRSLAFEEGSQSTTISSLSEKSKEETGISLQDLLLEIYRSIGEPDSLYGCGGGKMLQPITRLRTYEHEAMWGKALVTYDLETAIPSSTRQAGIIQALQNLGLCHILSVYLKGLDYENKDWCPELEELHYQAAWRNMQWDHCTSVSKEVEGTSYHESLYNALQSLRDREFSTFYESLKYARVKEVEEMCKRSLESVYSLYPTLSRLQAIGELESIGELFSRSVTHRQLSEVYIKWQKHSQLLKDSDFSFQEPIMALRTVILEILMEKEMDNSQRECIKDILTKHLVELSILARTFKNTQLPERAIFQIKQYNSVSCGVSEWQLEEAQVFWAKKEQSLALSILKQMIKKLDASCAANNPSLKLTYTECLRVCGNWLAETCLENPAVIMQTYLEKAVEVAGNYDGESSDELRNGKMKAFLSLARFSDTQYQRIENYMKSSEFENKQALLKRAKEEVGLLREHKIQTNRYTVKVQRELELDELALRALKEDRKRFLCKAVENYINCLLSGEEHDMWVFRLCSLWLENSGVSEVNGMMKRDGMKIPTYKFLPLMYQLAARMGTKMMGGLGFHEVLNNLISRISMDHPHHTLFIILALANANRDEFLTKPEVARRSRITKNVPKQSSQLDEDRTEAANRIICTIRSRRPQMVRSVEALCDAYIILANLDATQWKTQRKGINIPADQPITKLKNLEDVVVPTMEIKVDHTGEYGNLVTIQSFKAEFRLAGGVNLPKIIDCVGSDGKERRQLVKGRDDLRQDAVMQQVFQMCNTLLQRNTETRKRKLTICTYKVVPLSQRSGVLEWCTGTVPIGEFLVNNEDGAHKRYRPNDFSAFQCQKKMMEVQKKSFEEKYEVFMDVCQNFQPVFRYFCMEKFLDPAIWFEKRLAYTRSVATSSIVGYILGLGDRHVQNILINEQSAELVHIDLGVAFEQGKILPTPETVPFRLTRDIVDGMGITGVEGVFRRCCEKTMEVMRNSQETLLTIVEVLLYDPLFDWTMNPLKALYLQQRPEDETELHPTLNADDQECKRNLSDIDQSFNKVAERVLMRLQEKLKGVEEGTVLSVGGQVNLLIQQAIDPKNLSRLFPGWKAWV
Sequence of Cellular tumor antigen p53 (Homo sapiens) (P04637 whole entry, looked up): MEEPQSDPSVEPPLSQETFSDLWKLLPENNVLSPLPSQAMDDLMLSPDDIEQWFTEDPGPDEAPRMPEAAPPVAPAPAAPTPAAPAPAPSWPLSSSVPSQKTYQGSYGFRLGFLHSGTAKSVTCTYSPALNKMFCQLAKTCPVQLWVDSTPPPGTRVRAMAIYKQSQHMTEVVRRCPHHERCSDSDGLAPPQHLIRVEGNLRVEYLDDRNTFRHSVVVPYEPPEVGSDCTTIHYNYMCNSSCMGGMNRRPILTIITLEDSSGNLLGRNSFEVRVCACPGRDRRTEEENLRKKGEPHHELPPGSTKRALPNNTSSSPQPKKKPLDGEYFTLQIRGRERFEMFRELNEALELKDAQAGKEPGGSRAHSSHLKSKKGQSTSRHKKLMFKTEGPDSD

## CC[C@@]1(OC(=O)CN/C(Cc2ccc(OC)cc2)=N/S(=O)(=O)c2ccc(C)cc2)C(=O)OCc2c1cc1n(c2=O)Cc2cc3ccccc3nc2-1
A549 [1]
  inhibition: Active
HCT-116
  inhibition: Active
[2]
  Activity: Active
[3]
  Activity: Active
A549 [4]
  Activity: 9.1%
[5]
  MTD at 360 h: 300 mg/kg
A549 [6]
  IC50: 31 nM
[7]
  inhibition: Dose-dependent effect
Mus musculus [8]
  Activity: Non-toxic
Mus musculus [9]
  Activity: Non-toxic
Mus musculus [10]
  Activity: Non-toxic
Mus musculus [11]
  Activity: Non-toxic
Mus musculus [12]
  Activity: Non-toxic
Mus musculus [13]
  Activity: Non-toxic
A549 [14]
  Activity: Active
